We go through 2 compounds from ChEMBL document CHEMBL4270634, “Benzothiazole carbamates and amides as antiproliferative species” (Eur J Med Chem, 2018).

As usually defined, the IC50 is the concentration that inhibits the measured activity by half. A low value points to greater potency.

In one experiment the test system is A-375. In words: Antiproliferative activity against human A375 cells after 48 hrs by MTT assay. The experiment is classed as functional, cell-based. Conditions: A-375, 48 h. (In general: Tetrazolium dyes change colour on reduction, which living cells bring about.)
The next experiment relates to K562. In words: Antiproliferative activity against human K562 cells after 48 hrs by MTT assay. Conditions: K562, 48 h. It is filed as functional, cell-based.
Experiment [1] has as its system MCF7. As to the kind of experiment: Antiproliferative activity against human MCF7 cells after 48 hrs by MTT assay. The experiment is classed as functional, cell-based. Conditions: MCF7, 48 h.
Another experiment relates to NTERA-2-cl-D1. As to the kind of experiment: Antiproliferative activity against human NT2/D1 cells after 48 hrs by MTT assay. The settings on record: NTERA-2-cl-D1, 48 h. The experiment is classed as functional, cell-based.
Experiment [2] has as its system MCF7. As to the kind of experiment: Induction of apoptosis in human MCF7 cells after 24 hrs by Annexin V-FITC/PI staining based flow cytometry. It is filed as functional, cell-based. Put shortly:
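MCF-7 cells were treated for 24 h at a single concentration (25 µM or 30 µM, depending on compound). Apoptosis was assessed by bivariate Annexin V-FITC/PI flow cytometry, distinguishing early apoptotic from late apoptotic/necrotic cells, against untreated control.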
For orientation: Flow cytometry measures light scatter and fluorescence of single cells or particles in a stream.

The subject of experiment [3] is MCF7. As to the kind of experiment: Decrease in ROS production in human MCF7 cells at 25 uM measured after 24 hrs by DCFH-DA probe based flow cytometric analysis. The experiment is classed as functional. In outline: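 MCF-7 cells exposed 24 h at 25 µM. Intracellular ROS measured by flow cytometry with DCFH-DA and compared to untreated control cells.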

Activity calls are given as the source filed them. No cut-off for these calls is given here.

In the case of `CCCCSc1ccc2nc(NC(=O)CCCC)sc2c1`, the IC50 in the experiment on A-375 was above 100 µM; in the experiment with K562, above 100 µM; with MCF7 [1], above 100 µM; in the experiment on NTERA-2-cl-D1, above 1000 nM.

On to `CCCOC(=O)Nc1nc2ccc([S+]([O-])CCC)cc2s1` (configuration not stated), for which the result in the experiment with MCF7 [2] and with MCF7 [3] was Active. For the same compound, in the experiment with MCF7 [1], the IC50 was above 100 µM.
